Results as given in ChEMBL document CHEMBL4715924, “Virtual Screening Approach to Identifying a Novel and Tractable Series of Pseudomonas aeruginosa Elastase Inhibitors” (ACS Med Chem Lett, 2021).

Legend:
[1] = Inhibition of Pseudomonas aeruginosa LasB using Abz-Ala-Gly-Leu-Ala-p-Nitro-Benzyl-Amide as substrate measured for every 60 sec for 30 mins by UV-fluorescence based assay
How it was run: (§1)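 Purified LasB enzyme in a fluorometric inhibition assay adapted from a published method. Compounds were screened at a single concentration of 30 μM (follow-ups in duplicate), and selected compounds were retested over 0.4–200 μM in dose–response. A modified version added 0.01% Triton X-100 to the assay buffer.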

[2] = tested on: Pseudomonas aeruginosa PAO1; assay: Inhibition of Pseudomonas aeruginosa PAO1 LasB using ECR as substrate assessed as reduction in elastin hydrolysis at 50 uM incubated for 16 hrs by congo-red dye based spectrophotometry relative to control
How it was run: (§2)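 The enzyme source was LasB secreted into P. aeruginosa culture supernatant, with elastin congo-red as substrate. Elastin degradation releases congo-red dye into the supernatant, which is quantified spectrophotometrically.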

[3] = target: T1, Angiotensin-converting enzyme (Oryctolagus cuniculus, UniProt P12822); assay: Inhibition of rabbit ACE using Abz-FRK(DNP)-P as substrate measured for every 30 sec for 5 mins by UV-fluorescence based assay
T1 sequence (P12822 whole entry): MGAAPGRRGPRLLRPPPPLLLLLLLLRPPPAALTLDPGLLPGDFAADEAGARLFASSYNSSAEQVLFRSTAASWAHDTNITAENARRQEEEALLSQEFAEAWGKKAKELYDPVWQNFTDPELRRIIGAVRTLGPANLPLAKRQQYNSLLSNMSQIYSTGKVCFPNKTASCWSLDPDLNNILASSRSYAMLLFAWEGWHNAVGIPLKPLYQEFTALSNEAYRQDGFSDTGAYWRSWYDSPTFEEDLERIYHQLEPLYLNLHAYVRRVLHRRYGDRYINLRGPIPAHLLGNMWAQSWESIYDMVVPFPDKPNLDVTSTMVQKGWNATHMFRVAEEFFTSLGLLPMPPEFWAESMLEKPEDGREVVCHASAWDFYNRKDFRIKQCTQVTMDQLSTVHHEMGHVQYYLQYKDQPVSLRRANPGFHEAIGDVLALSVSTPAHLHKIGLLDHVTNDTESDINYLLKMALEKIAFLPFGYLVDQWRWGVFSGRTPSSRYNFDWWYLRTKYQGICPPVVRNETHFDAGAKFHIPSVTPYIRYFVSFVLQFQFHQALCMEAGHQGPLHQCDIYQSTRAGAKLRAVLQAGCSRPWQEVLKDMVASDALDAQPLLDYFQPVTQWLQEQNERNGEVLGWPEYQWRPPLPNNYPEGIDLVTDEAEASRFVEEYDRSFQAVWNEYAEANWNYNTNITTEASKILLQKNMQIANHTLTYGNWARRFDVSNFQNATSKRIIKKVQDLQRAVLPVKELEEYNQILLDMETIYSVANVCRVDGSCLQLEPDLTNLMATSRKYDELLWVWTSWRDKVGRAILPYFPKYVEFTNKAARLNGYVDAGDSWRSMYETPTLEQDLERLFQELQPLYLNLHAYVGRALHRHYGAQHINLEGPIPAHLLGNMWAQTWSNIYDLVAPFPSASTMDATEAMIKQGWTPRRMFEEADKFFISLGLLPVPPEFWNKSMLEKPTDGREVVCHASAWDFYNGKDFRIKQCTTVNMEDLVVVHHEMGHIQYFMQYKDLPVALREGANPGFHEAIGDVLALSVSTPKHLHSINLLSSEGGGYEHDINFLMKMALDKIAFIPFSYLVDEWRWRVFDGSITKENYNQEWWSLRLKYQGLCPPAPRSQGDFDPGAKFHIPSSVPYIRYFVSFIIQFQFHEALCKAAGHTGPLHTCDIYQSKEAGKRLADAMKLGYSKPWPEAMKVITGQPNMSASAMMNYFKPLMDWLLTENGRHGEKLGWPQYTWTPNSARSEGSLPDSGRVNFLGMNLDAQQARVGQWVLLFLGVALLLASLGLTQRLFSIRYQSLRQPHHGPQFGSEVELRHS

[4] = tested on: Pseudomonas aeruginosa PAO1; assay: Inhibition of Pseudomonas aeruginosa PAO1 LasB using ECR as substrate assessed as reduction in elastin hydrolysis at 25 uM incubated for 16 hrs by congo-red dye based spectrophotometry relative to control; how it was run: as §2
[5] = tested on: ACE (off-target) relative to Pseudomonas aeruginosa PAO1 LasB; assay: Selectivity index, ratio of Ki for rabbit ACE to Ki for Pseudomonas aeruginosa PAO1 LasB; format: toxicity; details: read-out: Ratio Ki
Collagenase 3 = Collagenase 3 (Homo sapiens, UniProt P45452); assay: Inhibition of human MMP13
[6] = target: 72 kDa type IV collagenase (Homo sapiens, UniProt P08253); assay: Inhibition of human MMP2
Interstitial collagenase = target: T2, Interstitial collagenase (Homo sapiens, UniProt P03956); assay: Inhibition of human MMP1
T2 sequence (P03956 whole entry): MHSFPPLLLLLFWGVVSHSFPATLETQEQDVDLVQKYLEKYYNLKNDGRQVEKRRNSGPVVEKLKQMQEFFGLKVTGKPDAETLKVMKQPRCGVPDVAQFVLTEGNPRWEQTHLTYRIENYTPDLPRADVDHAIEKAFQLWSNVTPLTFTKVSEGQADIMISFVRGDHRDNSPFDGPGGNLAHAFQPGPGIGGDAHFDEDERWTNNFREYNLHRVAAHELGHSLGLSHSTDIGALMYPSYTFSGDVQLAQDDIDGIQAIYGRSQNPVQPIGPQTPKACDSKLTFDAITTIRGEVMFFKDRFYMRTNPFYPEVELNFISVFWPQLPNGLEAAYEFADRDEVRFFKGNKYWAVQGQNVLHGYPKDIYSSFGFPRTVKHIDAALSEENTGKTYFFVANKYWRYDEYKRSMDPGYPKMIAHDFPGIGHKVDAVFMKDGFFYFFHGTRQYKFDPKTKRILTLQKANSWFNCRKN

[7] = Inhibition of Pseudomonas aeruginosa LasB using Abz-Ala-Gly-Leu-Ala-p-Nitro-Benzyl-Amide as substrate by micro-titer based fluorimetric assay; how it was run: as §1

Chain of 72 kDa type IV collagenase (P08253 whole entry): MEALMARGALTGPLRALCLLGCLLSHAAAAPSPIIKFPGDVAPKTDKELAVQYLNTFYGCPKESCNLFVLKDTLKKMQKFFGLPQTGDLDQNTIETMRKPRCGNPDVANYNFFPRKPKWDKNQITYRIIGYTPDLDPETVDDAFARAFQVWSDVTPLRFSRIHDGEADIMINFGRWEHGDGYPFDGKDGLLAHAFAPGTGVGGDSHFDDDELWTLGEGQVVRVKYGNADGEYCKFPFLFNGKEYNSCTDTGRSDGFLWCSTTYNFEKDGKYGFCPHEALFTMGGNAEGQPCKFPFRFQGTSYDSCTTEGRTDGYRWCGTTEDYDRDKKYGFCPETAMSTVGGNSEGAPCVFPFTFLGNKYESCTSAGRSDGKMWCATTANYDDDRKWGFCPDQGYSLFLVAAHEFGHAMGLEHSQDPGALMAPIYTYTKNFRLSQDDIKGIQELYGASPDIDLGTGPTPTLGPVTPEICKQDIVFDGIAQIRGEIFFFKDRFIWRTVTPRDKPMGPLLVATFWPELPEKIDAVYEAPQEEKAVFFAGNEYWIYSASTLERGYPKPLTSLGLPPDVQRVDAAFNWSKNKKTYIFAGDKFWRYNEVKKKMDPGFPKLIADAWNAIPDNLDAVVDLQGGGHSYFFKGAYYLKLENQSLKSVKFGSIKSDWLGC

Ki [1] [µM]	inhibition [2] [%]	Ki [3] [µM]	inhibition [4] [%]	IC50 (Collagenase 3) [µM]	IC50 [6] [µM]	IC50 (Interstitial collagenase) [µM]	Ki [7] [µM]	SMILES	selectivity ratio [5]
14.8	22	> 57	–	–	–	–	–	CC(NC(=O)CC1(C(=O)O)Cc2ccccc2C1)c1cc2ccccc2o1 (racemic)	–
3.54	35	> 57	23	–	–	–	–	O=C(O)CC1(C(=O)NCc2c[nH]c3ccccc23)Cc2ccccc2C1	–
1.4	54	> 57	45	–	–	–	–	O=C(O)CC1(C(=O)NCc2cc3ccccc3o2)Cc2ccccc2C1	–
4.34	25	> 57	18	–	–	–	–	O=C(O)CC1(C(=O)NCCc2cc3ccccc3[nH]2)Cc2ccccc2C1	–
2.27	44	> 57	33	–	–	–	–	C[C@@H](NC(=O)C1(CC(=O)O)Cc2ccccc2C1)c1cc2ccccc2o1	–
0.69	60	> 57	51	–	–	–	–	Cn1c(CNC(=O)C2(CC(=O)O)Cc3ccccc3C2)cc2ccccc21	–
6.87	–	> 57	–	–	–	–	–	Cc1ccccc1OCC(=O)N(CCC(=O)O)Cc1cccc(F)c1F	–
18.1	–	> 57	–	–	–	–	–	Cc1cc(Br)ccc1C(=O)NC1=NC(=O)CN1	–
0.45	60	> 57	–	–	–	–	–	Cc1ccc2oc(CNC(=O)C3(CC(=O)O)Cc4ccccc4C3)cc2c1	–
1.75	54	> 57	43	–	–	–	–	O=C(O)CC1(C(=O)NCc2ccccc2)Cc2ccccc2C1	–
0.16	79	> 57	69	> 10	> 10	> 10	–	O=C(O)CC1(C(=O)NCc2nc3ccccc3s2)Cc2ccccc2C1	> 356
> 92	2	> 57	–	–	–	–	–	Cc1ccc2oc(CNC(=O)CC3(C(=O)O)Cc4ccccc4C3)cc2c1	–
1.19	54	> 57	42	–	–	–	–	O=C(O)CC1(C(=O)NCc2ncc(-c3ccccc3)s2)Cc2ccccc2C1	–
0.61	63	> 57	–	–	–	–	–	O=C(O)CC1(C(=O)NCc2ccc3ccccc3n2)Cc2ccccc2C1	–
76.2	7	–	–	–	–	–	–	O=C(CC1(C(=O)O)Cc2ccccc2C1)NCc1ccc2ccccc2n1	–
12.5	32	18	21	–	–	–	–	Cn1c(CNC(=O)C2(CC(=O)O)Cc3ccccc3C2)nc2ccccc21	–
4.85	28	40.6	18	–	–	–	–	O=C(O)CC1(C(=O)NCCc2cc3ccccc3s2)Cc2ccccc2C1	–
> 92	8	> 57	–	–	–	–	–	Cn1cc(CNC(=O)CC2(C(=O)O)Cc3ccccc3C2)cn1	–
1.9	51	31.3	41	–	–	–	–	O=C(O)CC1(C(=O)NCc2coc3ccccc23)Cc2ccccc2C1	–
4.04	42	> 57	–	–	–	–	–	Cn1cc(CNC(=O)C2(CC(=O)O)Cc3ccccc3C2)cn1	–
1.08	49	> 57	35	–	–	–	–	O=C(O)CC1(C(=O)NCc2cc3ccccc3[nH]2)Cc2ccccc2C1	–
–	–	–	–	–	–	–	0.041	NC(=O)[C@H](Cc1ccc(O)cc1)NC(=O)[C@H](Cc1ccccc1)NC(=O)CS	–
3.21	47	> 57	37	–	–	–	–	C[C@H](NC(=O)C1(CC(=O)O)Cc2ccccc2C1)c1cc2ccccc2o1	–
10.5	21	> 57	11	–	–	–	–	O=C(O)CC1(C(=O)NCCc2nc3ccccc3s2)Cc2ccccc2C1	–
13.6	18	> 57	11	–	–	–	–	O=C(O)CC1(C(=O)NCCc2nc3ccccc3[nH]2)Cc2ccccc2C1	–
0.62	57	> 57	47	–	–	–	–	O=C(O)CC1(C(=O)NCc2cc3ccccc3s2)Cc2ccccc2C1	–
0.12	76	> 57	68	> 10	> 10	> 10	–	O=C(O)CC1(C(=O)NCc2nc(-c3ccccc3)cs2)Cc2ccccc2C1	> 356
5.66	25	> 57	16	–	–	–	–	O=C(O)CC1(C(=O)NCCc2cc3ccccc3o2)Cc2ccccc2C1	–
0.61	65	> 57	55	–	–	–	–	O=C(O)CC1(C(=O)NCc2nccs2)Cc2ccccc2C1	–
21.5	20	> 57	11	–	–	–	–	O=C(O)CC1(C(=O)NCc2nc3ccccc3[nH]2)Cc2ccccc2C1	–
